Assay results collected from several papers.
Each line is one published result; the experiments were not run side by side.
Target: Serine/threonine-protein kinase PAK 2 (PAK2, Homo sapiens, UniProt Q13177)

C[C@@H]1CCN(c2nccc(-c3cnn4ncccc34)n2)C1  remaining binding (binding; 1 µM): 99%
c1cncc(-c2cccc(Nc3nccc(NC4CCCCC4)n3)c2)c1  remaining binding (binding, competition with immobilised ligand; 10 µM): 56%
CN(C)c1nccc(-c2cnc3ncccn23)n1  remaining binding (binding; 1 µM): 100%
COc1cnc(Nc2cccc(S(N)(=O)=O)c2)nc1N1CCN(c2ccccc2)CC1  remaining binding (binding, competition with immobilised ligand; 1 µM): 100%
CNCc1ccccc1-c1csc([C@@H](C)Nc2nc(C)nc3cc(OC)c(OC)cc23)c1  remaining binding (cell-free assay, competition with immobilised ligand; 1 µM): 88%
O=C(c1ccc(Nc2nccc(-c3cc4ccccc4s3)n2)cc1)N1CCC(N2CCCC2)CC1  remaining binding (binding, competition with immobilised ligand; 1 µM): 69%
F[C@@H]1CCN(c2nccc(-c3cnn4ncccc34)n2)C1  remaining binding (binding; 1 µM): 100%
O=C(c1ccc(Nc2ncc(Cl)c(-c3ccc(Cl)s3)n2)cc1)N1CCC(N2CCCC2)CC1  remaining binding (binding, competition with immobilised ligand; 1 µM): 49%
O=C(N[C@H]1CCCCC/C=C\C2C[C@@]2(C(=O)O)NC(=O)[C@@H]2C[C@@H](Oc3ccncc3)CN2C1=O)OC1CCCC1 (stereo partly drawn)  remaining binding (binding, competition with immobilised ligand; 1 µM): 79%
C[C@@H]1CN(c2ccc3ncc(-c4ccc5[nH]nc(C6CC6)c5c4)n3n2)C[C@H](C)O1  remaining binding (binding, competition with immobilised ligand; 0.5 µM): 55%
O=C(c1ccc(Nc2ncc(Cl)c(-c3cc4ccccc4s3)n2)cc1)N1CCC(N2CCCC2)CC1  remaining binding (binding, competition with immobilised ligand; 1 µM): 59%
CCCCN(CCCC)C(=O)CN1C[C@@H](c2cc(OC)c3c(c2)OCO3)[C@H](C(=O)O)[C@H]1CC(C)(C)CCC  remaining binding (cell-free assay, competition with immobilised ligand; 1 µM): 83.5%
N[C@@H]1CCN(c2nccc(-c3cnn4ncccc34)n2)C1  remaining binding (binding; 1 µM): 100%
O=C(Nc1c[nH]nc1C(=O)NC1CCNCC1)c1cc(F)cc(F)c1  remaining binding (binding, competition with immobilised ligand; 1 µM): 100%
CNC(=O)c1ccc(Nc2ncc(C(F)(F)F)c(NCc3nccnc3N(C)S(C)(=O)=O)n2)cc1  remaining binding (cell-free assay, competition with immobilised ligand; 0.1 µM): 72%
C[C@@H](c1ccc(-n2cnc3c(N)ncnc32)cc1)N1CCc2nn(C)c(Cc3ccccc3)c2C1=O  remaining binding (binding, competition with immobilised ligand; 0.1 µM): 61%
c1cnn2ncc(-c3ccnc(N4CCC45COC5)n3)c2c1  remaining binding (binding; 1 µM): 70%
N#Cc1ccccc1CSc1nnc2c(n1)[nH]c1ccccc12  remaining binding (binding, competition with immobilised ligand; 10 µM): 88%
CCS(=O)(=O)c1cc2cc(C[C@](O)(CC(C)(C)c3ccc(F)cc3C(N)=O)C(F)(F)F)[nH]c2cn1  remaining binding (cell-free assay, competition with immobilised ligand; 1 µM): 86%
Nc1ncc2c(n1)-c1c([nH]c3ccc(C#CC4CC4)cc13)CCCC2  remaining binding (binding, competition with immobilised ligand; 1 µM): 33%
CCC(=O)N[C@H]1CC[C@@H](C(=O)N(C)c2ccc(-c3nc4ccccc4o3)cc2)C1  remaining binding (cell-free assay, competition with immobilised ligand; 1 µM): 100%
CN(C)c1nccc(-c2cnn3ncccc23)n1  remaining binding (binding; 1 µM): 64%
CN(C(=O)c1ccccc1)c1cc(N(C)c2ccc3c(c2)CCc2ccc(C(=O)NCCN4CCOCC4)cc2C3=O)ccc1F  remaining binding (cell-free assay, competition with immobilised ligand; 1 µM): 63%
FC(F)(F)Oc1cccc(-c2cnc3ccc(-c4ccncc4)nn23)c1  remaining binding (cell-free assay, competition with immobilised ligand; 5 µM): 43%
